# According to ChEMBL document CHEMBL4014335, “Activation of Phenyl 4-(2-Oxo-3-alkylimidazolidin-1-yl)benzenesulfonates Prodrugs by CYP1A1 as New Antimitotics Targeting Breast Cancer Cells” (J Med Chem, 2017):
# Active and inactive are the calls of the source. The calls are words filed in the database; no cut-off is given here.
# Columns and labels:
# Cytochrome P450 1A1 = target: T1, Cytochrome P450 1A1 (Homo sapiens, UniProt P04798); assay: Prodrug activation assessed as time required for human supersomes CYP1A1-mediated 3,4,5-trimethoxyphenyl 4-(2-oxoimidazolidin-1-yl)benzenesulfonate formation after 4 hrs by HPLC-MS analysis; type: ADME; settings: recombinant enzyme
# T1 sequence (P04798 whole entry): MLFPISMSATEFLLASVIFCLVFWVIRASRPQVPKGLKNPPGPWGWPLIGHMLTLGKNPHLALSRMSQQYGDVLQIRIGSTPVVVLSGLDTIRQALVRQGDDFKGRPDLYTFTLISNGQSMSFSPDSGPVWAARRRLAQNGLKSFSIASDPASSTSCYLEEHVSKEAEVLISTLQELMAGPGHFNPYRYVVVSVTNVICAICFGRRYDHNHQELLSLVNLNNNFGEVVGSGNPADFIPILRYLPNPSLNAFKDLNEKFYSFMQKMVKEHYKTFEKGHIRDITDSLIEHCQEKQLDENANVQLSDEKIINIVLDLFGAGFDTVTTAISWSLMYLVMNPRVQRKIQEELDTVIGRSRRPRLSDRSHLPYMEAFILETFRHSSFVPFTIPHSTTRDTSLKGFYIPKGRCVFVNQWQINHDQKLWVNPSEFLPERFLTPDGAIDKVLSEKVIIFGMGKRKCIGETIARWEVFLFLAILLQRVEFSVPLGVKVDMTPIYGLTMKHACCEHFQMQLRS
# MDA-MB-468 [1] = assay: Cell cycle arrest in human MDA-MB-468 cells assessed as accumulation at G2/M phase at 50 nM after 24 hrs by DAPI-staining based FACS analysis (reference value: 19.5%); type: functional
# Chorioallantoic membrane = assay: Toxicity in chicken chorioallantoic membrane implanted with CYP1A1 transfected human HT1080 cells at 1 ug/egg, iv administered on day 11 post implantation measured on day 17; type: organism-based, Gallus gallus; settings: in vivo
# How it was run: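 Fertilized chicken eggs bearing CYP1A1-transfected HT-1080 tumors on the CAM. On day 11, drug (40 mM DMSO stock) diluted in cremophor/EtOH/PBS 6.25/6.25/87.5, final DMSO < 0.5%. Given iv in 100 µL to 10–12 eggs per group. Embryos killed on day 17, tumor wet weight recorded, deaths and toxicity signs scored. Two independent experiments, 20–24 eggs in total.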
# MDA-MB-468 [2] = assay: Cell cycle arrest in human MDA-MB-468 cells assessed as accumulation at subG1 phase at 50 nM after 24 hrs by DAPI-staining based FACS analysis (reference value: 0.2%); type: functional
# Cytochrome P450 1B1 = target: T2, Cytochrome P450 1B1 (Homo sapiens, UniProt Q16678); assay: Prodrug activation assessed as human supersomes CYP1B1-mediated 3,4,5-trimethoxyphenyl 4-(2-oxoimidazolidin-1-yl)benzenesulfonate formation after 4 hrs by HPLC-MS analysis; type: ADME; settings: recombinant enzyme
# T2 sequence (Q16678 whole entry): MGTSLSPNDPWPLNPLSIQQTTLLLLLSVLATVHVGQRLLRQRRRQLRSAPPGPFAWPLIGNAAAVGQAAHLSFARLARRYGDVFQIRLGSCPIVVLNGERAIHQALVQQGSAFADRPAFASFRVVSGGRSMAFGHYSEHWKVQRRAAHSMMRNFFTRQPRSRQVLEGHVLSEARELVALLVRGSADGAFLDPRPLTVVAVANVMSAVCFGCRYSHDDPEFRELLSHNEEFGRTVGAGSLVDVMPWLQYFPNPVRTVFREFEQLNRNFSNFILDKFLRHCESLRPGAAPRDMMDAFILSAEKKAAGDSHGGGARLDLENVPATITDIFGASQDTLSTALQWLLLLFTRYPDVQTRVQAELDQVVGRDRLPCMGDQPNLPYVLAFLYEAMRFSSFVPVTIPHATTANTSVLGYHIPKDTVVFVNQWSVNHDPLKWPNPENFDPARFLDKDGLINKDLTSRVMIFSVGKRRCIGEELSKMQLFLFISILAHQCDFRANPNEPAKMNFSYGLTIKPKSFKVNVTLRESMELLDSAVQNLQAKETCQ
# Homo sapiens [3] = species: Homo sapiens; assay: Destabilization of microtubule network in human MCF7 cells at 50 nM after 24 hrs by fluorescence microscopic analysis; type: cell-based
# Homo sapiens [4] = species: Homo sapiens; assay: Destabilization of microtubule network in human MDA-MB-231 cells at 50 nM after 24 hrs by fluorescence microscopic analysis; type: cell-based
# MDA-MB-231 [5] = assay: Cell cycle arrest in human MDA-MB-231 cells assessed as accumulation at G0/G1 phase at 50 nM after 24 hrs by DAPI-staining based FACS analysis (reference value: 70.7%); type: functional
# Homo sapiens [6] = species: Homo sapiens; assay: Destabilization of microtubule network in human MDA-MB-468 cells at 50 nM after 24 hrs by fluorescence microscopic analysis; type: cell-based
# MDA-MB-468 [7] = assay: Cytotoxicity against human MDA-MB-468 cells after 72 hrs in presence of CYP inhibitor mefipristone by SRB assay; type: functional, cell-based
# How it was run: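 MDA-MB-468 cells co-incubated for 72 h with drug plus a subtoxic concentration of a CYP inhibitor. Viability read by SRB assay: TCA fixation, sulforhodamine B staining, absorbance at 530-565 nm.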
# [8] = Selectivity ratio of IC50 for human M21 cells to IC50 for human MCF7 cells; type: functional
# How it was run: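 Ratio is IC50 in reference line over IC50 in sensitive line. […] Cells in DMEM with 5% calf serum at 37 °C. At least two experiments, triplicate cultures; assay accepted when relative SD < 10%.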
# MCF7 [9] = assay: Cell cycle arrest in human MCF7 cells assessed as accumulation at S phase at 8 nM after 24 hrs by DAPI-staining based FACS analysis (reference value: 10.6%); type: functional
# MDA-MB-231 [10] = assay: Cell cycle arrest in human MDA-MB-231 cells assessed as accumulation at G2/M phase at 8 nM after 24 hrs by DAPI-staining based FACS analysis (reference value: 15.5%); type: functional
# MDA-MB-468 [11] = assay: Cell cycle arrest in human MDA-MB-468 cells assessed as accumulation at subG1 phase at 8 nM after 24 hrs by DAPI-staining based FACS analysis (reference value: 0.2%); type: functional
# Homo sapiens [12] = species: Homo sapiens; assay: Destabilization of microtubule network in human MDA-MB-231 cells at 8 nM after 24 hrs by fluorescence microscopic analysis; type: cell-based
# MCF7 [13] = assay: Cell cycle arrest in human MCF7 cells assessed as accumulation at subG1 phase at 8 nM after 24 hrs by DAPI-staining based FACS analysis (reference value: 1.4%); type: functional
# Homo sapiens [14] = species: Homo sapiens; assay: Destabilization of microtubule network in human MCF7 cells at 8 nM after 24 hrs by fluorescence microscopic analysis; type: cell-based
Time (Cytochrome P450 1A1) [min],Drug metabolism (Cytochrome P450 1B1),Structure (SMILES),Activity (MDA-MB-468 [1]) [%],Activity (Chorioallantoic membrane),Activity (MDA-MB-468 [2]) [%],Activity (Homo sapiens [3]),Activity (Homo sapiens [4]),Activity (MDA-MB-231 [5]) [%],Activity (Homo sapiens [6]),Activity (MDA-MB-468 [7]),Ratio IC50 [8],Activity (MCF7 [9]) [%],Activity (MDA-MB-231 [10]) [%],Activity (MDA-MB-468 [11]) [%],Activity (Homo sapiens [12]),Activity (MCF7 [13]) [%],Activity (Homo sapiens [14])
30,Metabolite_Notdetected,CCCCN1CCN(c2ccc(S(=O)(=O)Oc3cc(OC)c(OC)c(OC)c3)cc2)C1=O,70.5,Non-Toxic,1.3,Active,inactive,73,Active,Active,380,,,,,,
,,COc1cc(OS(=O)(=O)c2ccc(N3CCNC3=O)cc2)cc(OC)c1OC,,,,,,,,,,10.7,76.6,1.7,inactive,35.6,Active
